Published values of several laboratories.
Lines come from different studies, so protocols differ.
RPS6KA3 N-terminal kinase domain: Ribosomal protein S6 kinase alpha-3, N-terminal kinase domain (RPS6KA3, Homo sapiens, UniProt P51812)
RPS6KA3: Ribosomal protein S6 kinase alpha-3 (RPS6KA3, Homo sapiens, UniProt P51812)

SMILES | target | test | setting | measurement | result
Cn1cncc1[C@](O)(COc1ccc(C#N)cc1-c1ccc(OC(F)(F)F)cc1)c1ccc(C#N)cc1 | RPS6KA3 N-terminal kinase domain | cell-free assay, competition with immobilised ligand | 1 µM | remaining binding | 100%
Nc1ncc(-c2nc(N3CCOCC3)nc(N3CCOCC3)n2)c(C(F)F)n1 | RPS6KA3 N-terminal kinase domain | binding, competition with immobilised ligand | 10 µM | remaining binding | 59%
N#CC1(c2ccccn2)CCN(Cc2cc(C(=O)O)c(=O)n3ccccc23)CC1 | Ribosomal protein S6 kinase alpha-3, C-terminal kinase domain (RPS6KA3, Homo sapiens, UniProt P51812) | cell-free assay, competition with immobilised ligand | 1 µM | remaining binding | 100%
COc1cc(Nc2ncc(F)c(Nc3ccc4c(n3)NC(=O)C(C)(C)O4)n2)cc(OC)c1OC | RPS6KA3 N-terminal kinase domain | binding, competition with immobilised ligand | 10 µM | inhibition | 88%
Cn1cc(-c2cc(F)cc(N3CCn4c(cc5c4CCCC5)C3=O)c2CO)cc(Nc2ccc(N3CCN(C4COC4)CC3)cn2)c1=O | RPS6KA3 | enzyme activity, inhibitor | 0.1 µM | inhibition | 7%
O=c1[nH]c2ccccc2n1C1CCN(Cc2ccc(-c3[nH]c4cc5ncnc5cc4nc3-c3ccccc3)cc2)CC1 | RPS6KA3 | cell-free assay | 0.5 µM | remaining signal | 96.6%
Cn1cc(-c2cccc(N3CCc4c(sc5c4CC(C)(C)C5)C3=O)c2CO)cc(Nc2ccncn2)c1=O | RPS6KA3 | enzyme activity, inhibitor | 1 µM | inhibition | 1%
CC(C)(C)c1cc(C=C(C#N)C#N)cc(Br)c1O | RPS6KA3 | enzyme activity, inhibitor | 0.5 µM | remaining activity | 92.2%
Cc1nn(C)cc1-c1nc2c(N3CCN(Cc4ccc(Cl)cc4)CC3)c(Cl)cnc2[nH]1 | RPS6KA3 N-terminal kinase domain | binding, competition with immobilised ligand | 1 µM | remaining binding | 84%
